Source: ChEMBL document CHEMBL1140235, “Novel 4-(4-aryl)cyclohexyl-1-(2-pyridyl)piperazines as Delta(8)-Delta(7) sterol isomerase (emopamil binding protein) selective ligands with antiproliferative activity” (J Med Chem, 2008)

Tests used:
[1] = target: Sigma non-opioid intracellular receptor 1 (Cavia porcellus, UniProt Q60492); experiment: Displacement of [3H](+)-pentazocine from sigma 1 receptor in guinea pig brain membrane without cerebellum; format: cell membranes
Summary of the method: (§1)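 Radioligand displacement run by previously published methods, EBP per Moebius and σ1/σ2 per Matsumoto. Tissues from male Dunkin guinea pigs and Wistar Hannover rats (250–300 g). IC50 from six to nine drug concentrations in two or three experiments, samples in duplicate.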

PC-3 [2] = experiment: Cytotoxicity against human PC3 cells assessed as LDH release at 100 uM after 24 hrs relative to untreated control; format: functional
Summary of the method: (§2)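 PC-3 cells exposed to test compound for 24 h at 37 °C, 5% CO2. LDH release into the medium was measured fluorimetrically (ex 560/em 590 nm) after 10 min with substrate mix at room temperature, then stop solution. Total LDH taken from lysed untreated wells. % cytotoxicity = 100 × (treated medium LDH − background)/(total LDH − background).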

PC-3 [3] = experiment: Antiproliferative activity against human PC3 cells expressing EBP at 100 uM after 48 hrs by MTT assay; format: functional; conditions: PC-3, 48 h
Summary of the method: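 PC-3 human prostate cancer cells grown in RPMI 1640 with 10% FBS, 2 mM glutamine and penicillin/streptomycin at 37 °C under 5% CO₂. Seeded at 10 000 cells/well, then dosed the next day with solvent (ethanol, DMSO) controls. Incubated 48 h. MTT 0.5 mg/mL added for 3 h at 37 °C, formazan dissolved in DMSO, absorbance read at 570 and 630 nm. Percent inhibition at 100 µM, n ≥ 2 separate experiments.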

Cavia porcellus = species on record: Cavia porcellus; experiment: Selectivity ratio of Ki for sigma 1 receptor in guinea pig brain membrane without cerebellum to Ki for EBP in guinea pig liver membrane; format: cell membranes
[4] = Selectivity ratio of Ki for sigma 2 receptor in rat liver membrane to Ki for EBP in guinea pig liver membrane; format: cell membranes
[5] = Displacement of [3H]-DTG from sigma 2-type opioid receptor in rat liver membrane in presence of (+)-pentazocine; format: cell membranes; summary of the method: as §1
[6] = target: T1, 3-beta-hydroxysteroid-Delta(8),Delta(7)-isomerase (Cavia porcellus, UniProt Q60490); experiment: Displacement of [3H](-)-(S)-emopamil from EBP in guinea pig liver membrane; format: cell membranes; summary of the method: as §1
T1 sequence (Q60490 whole entry): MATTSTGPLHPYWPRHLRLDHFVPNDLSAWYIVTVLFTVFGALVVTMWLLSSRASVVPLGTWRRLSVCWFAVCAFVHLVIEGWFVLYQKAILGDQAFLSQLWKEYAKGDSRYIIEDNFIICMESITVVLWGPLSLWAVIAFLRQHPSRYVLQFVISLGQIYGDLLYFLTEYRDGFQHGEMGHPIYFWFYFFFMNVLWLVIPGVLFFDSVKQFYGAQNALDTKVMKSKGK

PC-3 [7] = experiment: Antiproliferative activity against human PC3 cells expressing EBP after 48 hrs by MTT assay; format: functional, cell-based
Summary of the method: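 MTT read-out at 48 h in PC-3 cells grown in RPMI 1640 with 10% FBS, 2 mM glutamine, penicillin/streptomycin, 37 °C, 5% CO2. 10 000 cells/well seeded day 1, drugs added day 2 over 1–100 µM (150 or 300 µM for some references). Solvent controls included. MTT 0.5 mg/mL for 3 h, formazan dissolved in DMSO, absorbance at 570 and 630 nm.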

[8] = target: T2, Adrenergic receptor alpha-1 (Rattus norvegicus, UniProt P15823+P23944+P43140); experiment: Displacement of [3H]prazosin from adrenergic alpha1 receptor in rat cortical membrane; format: cell membranes
T2 sequence (P15823 whole entry): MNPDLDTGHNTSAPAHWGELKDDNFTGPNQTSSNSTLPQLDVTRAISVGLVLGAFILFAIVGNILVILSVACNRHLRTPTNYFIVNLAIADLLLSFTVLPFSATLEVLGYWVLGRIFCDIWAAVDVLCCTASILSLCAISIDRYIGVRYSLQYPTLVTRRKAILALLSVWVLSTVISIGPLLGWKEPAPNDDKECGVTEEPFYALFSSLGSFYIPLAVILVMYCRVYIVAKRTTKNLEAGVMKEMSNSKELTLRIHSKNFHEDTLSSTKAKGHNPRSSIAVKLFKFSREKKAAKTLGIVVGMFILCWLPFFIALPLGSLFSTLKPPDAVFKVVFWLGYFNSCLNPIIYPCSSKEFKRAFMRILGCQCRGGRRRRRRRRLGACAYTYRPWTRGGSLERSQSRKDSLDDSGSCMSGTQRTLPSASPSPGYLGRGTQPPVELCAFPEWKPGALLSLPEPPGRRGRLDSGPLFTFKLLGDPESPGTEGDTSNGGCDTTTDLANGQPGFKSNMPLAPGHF
T2 sequence (P23944 whole entry): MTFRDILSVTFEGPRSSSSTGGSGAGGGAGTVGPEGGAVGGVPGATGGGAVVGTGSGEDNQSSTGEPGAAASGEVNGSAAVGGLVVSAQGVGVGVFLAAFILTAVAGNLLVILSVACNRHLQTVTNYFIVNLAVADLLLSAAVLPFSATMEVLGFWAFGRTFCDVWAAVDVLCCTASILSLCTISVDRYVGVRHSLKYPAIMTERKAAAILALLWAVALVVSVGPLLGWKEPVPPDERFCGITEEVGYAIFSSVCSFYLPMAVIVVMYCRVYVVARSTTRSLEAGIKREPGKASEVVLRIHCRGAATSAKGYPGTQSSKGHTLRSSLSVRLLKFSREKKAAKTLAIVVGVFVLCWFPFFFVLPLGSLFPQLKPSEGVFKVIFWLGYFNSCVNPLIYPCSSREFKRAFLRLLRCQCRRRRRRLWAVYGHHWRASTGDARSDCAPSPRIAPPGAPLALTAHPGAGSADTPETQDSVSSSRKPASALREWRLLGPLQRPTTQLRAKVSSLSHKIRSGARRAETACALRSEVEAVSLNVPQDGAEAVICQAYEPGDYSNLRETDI
T2 sequence (P43140 whole entry): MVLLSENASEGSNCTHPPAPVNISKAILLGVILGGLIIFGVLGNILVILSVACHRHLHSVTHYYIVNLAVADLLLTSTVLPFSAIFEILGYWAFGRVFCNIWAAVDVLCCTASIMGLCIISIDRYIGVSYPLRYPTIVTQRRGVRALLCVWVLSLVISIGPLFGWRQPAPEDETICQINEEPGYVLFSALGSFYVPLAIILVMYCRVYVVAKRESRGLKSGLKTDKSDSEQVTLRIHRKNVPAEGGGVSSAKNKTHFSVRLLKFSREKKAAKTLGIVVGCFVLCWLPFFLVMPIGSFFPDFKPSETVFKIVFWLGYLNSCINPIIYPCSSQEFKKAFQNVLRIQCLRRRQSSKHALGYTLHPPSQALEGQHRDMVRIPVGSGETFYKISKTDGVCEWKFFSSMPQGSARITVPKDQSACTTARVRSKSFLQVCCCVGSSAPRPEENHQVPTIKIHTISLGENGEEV

D(2) dopamine receptor = D(2) dopamine receptor (Rattus norvegicus, UniProt P61169); experiment: Displacement of [3H]spiroperidol from dopamine D2 receptor in rat striatal membrane; format: cell membranes, Striatum
Chain of D(2) dopamine receptor (P61169 whole entry): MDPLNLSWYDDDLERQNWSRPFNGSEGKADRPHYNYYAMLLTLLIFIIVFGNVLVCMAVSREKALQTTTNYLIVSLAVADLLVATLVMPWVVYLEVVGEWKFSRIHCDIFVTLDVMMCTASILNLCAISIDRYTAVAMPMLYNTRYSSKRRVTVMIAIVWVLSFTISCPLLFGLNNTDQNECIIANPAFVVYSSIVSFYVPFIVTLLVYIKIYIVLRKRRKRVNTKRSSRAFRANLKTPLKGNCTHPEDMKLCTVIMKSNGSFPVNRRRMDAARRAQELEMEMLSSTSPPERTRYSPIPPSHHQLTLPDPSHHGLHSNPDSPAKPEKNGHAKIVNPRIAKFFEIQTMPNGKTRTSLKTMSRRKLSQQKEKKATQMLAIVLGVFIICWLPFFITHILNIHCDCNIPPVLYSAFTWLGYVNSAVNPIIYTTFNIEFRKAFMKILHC

[9] = target: T3, 5-hydroxytryptamine receptor 1A (Rattus norvegicus, UniProt P19327); experiment: Displacement of [3H]8OH-DPAT from 5HT1A receptor in rat hippocampal membrane; format: cell membranes, Hippocampus
T3 sequence (P19327 whole entry): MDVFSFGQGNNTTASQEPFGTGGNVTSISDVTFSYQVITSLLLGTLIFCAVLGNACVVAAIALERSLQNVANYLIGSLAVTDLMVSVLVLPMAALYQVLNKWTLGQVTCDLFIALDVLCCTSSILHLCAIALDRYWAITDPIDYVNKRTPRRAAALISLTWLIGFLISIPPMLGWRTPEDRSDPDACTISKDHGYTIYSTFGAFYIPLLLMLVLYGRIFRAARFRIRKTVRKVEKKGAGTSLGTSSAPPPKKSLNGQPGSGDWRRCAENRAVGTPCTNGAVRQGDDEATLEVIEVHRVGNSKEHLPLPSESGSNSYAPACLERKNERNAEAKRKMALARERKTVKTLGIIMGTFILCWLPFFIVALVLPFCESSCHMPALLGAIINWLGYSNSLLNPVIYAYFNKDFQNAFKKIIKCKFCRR

PC-3 [10] = experiment: Cytotoxicity against human PC3 cells assessed as LDH release after 24 hrs; format: functional, cell-based; conditions: PC-3, 24 h; summary of the method: as §2

Chain of Sigma non-opioid intracellular receptor 1 (Q60492 whole entry): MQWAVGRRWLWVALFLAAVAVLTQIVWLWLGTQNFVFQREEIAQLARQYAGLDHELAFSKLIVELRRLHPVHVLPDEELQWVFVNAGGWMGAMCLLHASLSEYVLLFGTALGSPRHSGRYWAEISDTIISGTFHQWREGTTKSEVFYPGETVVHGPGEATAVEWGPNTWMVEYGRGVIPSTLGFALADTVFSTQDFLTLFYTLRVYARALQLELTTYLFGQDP

SMILES | Ki [1] | Ratio Ki (Cavia porcellus) | Ki [5] | Ki [6] | EC50 (PC-3 [7]) | Ki [8] | Ki (D(2) dopamine receptor) | Ki [9] | Activity (PC-3 [2]) | inhibition at 100 µM (PC-3 [3]) | Ratio Ki [4] | EC50 (PC-3 [10])
c1ccc(CCN2CCCCC2)cc1 | 309 nM | 0.5 | 194 nM | 595 nM |  |  |  |  | <10% | 30% | 0.3 | 
COc1ccc([C@H]2CC[C@@H](N3CCN(c4ccccn4)CC3)CC2)cc1 | 194 nM | 4 | 63.8 nM | 32.8 nM |  | 786 nM | 787 nM | 94 nM | <10% |  |  | 
COc1cccc2c1CCCC2CCCN1CCN(C2CCCCC2)CC1 (stereo not drawn) |  |  | 0.34 nM | 8.38 nM | 37700 nM |  |  |  |  |  |  | 64200 nM

Second part, led by results:

Ki [1] | Ratio Ki (Cavia porcellus) | Ki [5] | Ki [6] | EC50 (PC-3 [7]) | Ki [8] | Ki (D(2) dopamine receptor) | Ki [9] | SMILES | Activity (PC-3 [2]) | inhibition at 100 µM (PC-3 [3]) | Ratio Ki [4] | EC50 (PC-3 [10])
369 nM | 45 | 242 nM | 8.15 nM | 19300 nM | 712 nM | 2120 nM | 480 nM | COc1ccccc1[C@H]1CC[C@@H](N2CCN(c3ccccn3)CC2)CC1 | <10% |  | 30 | 
 |  | 31.1 nM | 7660 nM |  |  |  |  | Cc1ccccc1NC(=N)Nc1ccccc1C | <10% | 27% |  | 
